Results as given in the array DNA melting data of Ke et al. (doi:10.1101/2024.01.08.574731).

Tests used:
[1] = folding enthalpy; higher = less favourable; fluorescence melt of hairpins on a sequencing array, two-state fit; conditions: sodium 0.088 M
Procedure, shortened: (§1)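 Melting temperature and folding enthalpy were obtained by bootstrapped two-state fitting. Fits used Cy3 fluorescence of library hairpins with annealed Cy3 and quencher oligos on a sequenced MiSeq flow cell, imaged in 50 mM Na-HEPES pH 8.0, 25 mM NaCl in 2.5 °C steps up to 60 °C and normalised to pre-quench Cy3 and control constructs. Four replicates were combined by inverse-variance weighting, and fitted temperatures were raised by 9.35 °C to match UV melts.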

[2] = melting temperature; fluorescence melt of hairpins on a sequencing array, two-state fit, raised by 9.35 °C to match UV melts; conditions: sodium 0.088 M
Procedure, shortened: as §1

Row | Sequence | folding enthalpy [1] | Tm [2]
1 | GGGTCCGAAAGGATGCCC ((((((....)))..))) | -24.3 kcal/mol | 45.5 °C
2 | GATCTTCACCAAGATC ((((((....)))))) | -35.5 kcal/mol | 41.9 °C
3 | GTATGGACGAAAGTCTAC (((..(((....)))))) | -10.9 kcal/mol | 29.2 °C
4 | GTATCAGGAAACTGGTAC (((.(((....))).))) | -29.5 kcal/mol | 43.5 °C
5 | GGAGACGAAAGTCATCC ((((((....))).))) | -17.3 kcal/mol | 45.5 °C
6 | GGGGTTCGAAAGAACCC (((.(((....)))))) | -17.9 kcal/mol | 69.3 °C
7 | GAAGCCGAAAGGCGGTTC ((((((....)))..))) | -9.79 kcal/mol | 47.1 °C
8 | GCATACGAAAGTAGTTGC ((((((....)))..))) | -17.5 kcal/mol | 33.1 °C
9 | GATCAAGCGTTTGATC ((((((....)))))) | -30.8 kcal/mol | 43.9 °C
10 | GCCACGCGAAAGCATCGC ((.(.((....)).).)) | -7.48 kcal/mol | 24 °C
11 | GCGTAGACACGC ((((....)))) | -19.8 kcal/mol | 50.7 °C
12 | GCGGCAGGAAACTGCCAC (.(((((....))))).) | -10.8 kcal/mol | 54.6 °C
13 | GCGGCTGGAAACGGTCGC (((.(.(....).).))) | -43.2 kcal/mol | 54 °C
14 | GTGACCGAAAGGTACCAC ((((((....)))..))) | -11.6 kcal/mol | 35.1 °C
15 | GACAACGAAAGTTCAGTC ((((((....)))..))) | -14.7 kcal/mol | 27.6 °C
16 | GGCCAAGGAAACTCGGCC ((((.((....)).)))) | -34 kcal/mol | 50.7 °C
17 | GTGCAACGAAAGTTTCAC (((.(((....))).))) | -21.4 kcal/mol | 41 °C
18 | GCGAACGGAAACATCCGC (((.(.(....).).))) | -7.45 kcal/mol | 20.9 °C
19 | GACCACGAAAGTGTGGTC ((((((....)))..))) | -41 kcal/mol | 55.2 °C

Row | Sequence | folding enthalpy [1] | Tm [2]
20 | GATCTGACCCAGATC ((((((...)))))) | -37.4 kcal/mol | 47.7 °C
21 | GATCACTCGCGTGATC ((((((....)))))) | -44.5 kcal/mol | 57.1 °C
22 | GATCTGAATCCAGATC ((((((....)))))) | -37.8 kcal/mol | 46 °C
23 | GATCACAATCGTGATC ((((((....)))))) | -38.5 kcal/mol | 56.4 °C
24 | GCCAAACGAAAGTTGGGC (((.(((....))).))) | -37.2 kcal/mol | 61.4 °C
25 | GGCTACGAAAGTAGTGCC ((((((....)))..))) | -16.6 kcal/mol | 46.7 °C
26 | GCCCTCCGAAAGGATGGC (((.(((....))).))) | -37.5 kcal/mol | 55 °C
27 | GCTGTGCGAAAGCCCAGC ((((.((....)).)))) | -28.1 kcal/mol | 61.8 °C
28 | GTGCGAGCGAAAGCTCAC (((..(((....)))))) | -12.2 kcal/mol | 59.4 °C
29 | GCCGTGCGAAAGCGCTGC ((.(.((....)).).)) | -19.6 kcal/mol | 49 °C
30 | GCAAAGCGAAAGCGGTGC (((..((....))..))) | -19.8 kcal/mol | 61.7 °C
31 | ACCCAGAAATGGGT (((((....))))) | -18.3 kcal/mol | 47.9 °C
32 | TTTCAGAAATGAAA (((((....))))) | -5.49 kcal/mol | 18 °C
33 | GATTGCGAAAGCAAGATC ((((((....)))..))) | -14.8 kcal/mol | 50.2 °C
34 | GCCACTGGAAACAGCGGC (((.(((....))).))) | -42.6 kcal/mol | 52.9 °C
35 | GATCCGTTTACGGATC ((((((....)))))) | -39.3 kcal/mol | 68.1 °C
36 | GCGTGACCACGC ((((....)))) | -21.2 kcal/mol | 61.3 °C
37 | GTGGGAGGAAACTCTCAC (((.(((....))).))) | -39.1 kcal/mol | 48.7 °C
38 | TGTGGGAAACCACA (((((....))))) | -20.5 kcal/mol | 49.6 °C
